From ChEMBL document CHEMBL4610001 (J Med Chem, 2020)
Activity calls are given as the source filed them. The calls are words filed in the database; no cut-off is given here.

Assays:
[1] = biological target: T1, Lysophosphatidic acid receptor 1 (Homo sapiens, UniProt Q92633); experiment: Agonist activity at LPA1 receptor (unknown origin) stably expressed in rat RH7777 cells assessed as increase in intracellular calcium level at 10 uM by Fluo-4 NW dye based fluorescence assay; type: functional, cell-based
How it was run: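 LPA1-stably transfected RH7777 hepatoma cells on poly-D-lysine, 50000 cells/well, cultured overnight. Loaded with Fluo-4 NW plus […] for 30 min at 37°C, then 30 min at rt. Compound added at 120 s of a 240 s read (ex 494/em 525 nm). Response taken as maximum minus baseline, relative to the 10 μM LPA control; ionomycin 10 μM also included. Run in triplicate.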

[2] = biological target: Lysophosphatidic acid receptor 1 (Rattus norvegicus) (UniProt P61794); experiment: Agonist activity at LPA1 receptors in Wistar rat DRG neurons assessed as increase in calcium influx at 500 nM measured after 10 secs in presence of capsaicin by Fluo-4 NW dye based inverted microscopic method; type: functional
[3] = biological target: T1, Lysophosphatidic acid receptor 1; experiment: Agonist activity at recombinant human full-length LPA1 receptor expressed in dhfr- deficient CHO cells assessed as increase in intracellular calcium flux measured for 1 min by fluo-3AM dye based FLIPR assay; type: functional, cell-based
[4] = Stability of the compound in PBS at pH 7.4 assessed as parent compound remaining incubated up to 8 hrs by HPLC-MS; type: physicochemical; settings: read-out: Stability
How it was run: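 Compound from a 25 mM DMSO stock was diluted into PBS pH 7.4 and kept at rt. Parent compound remaining at each time point was measured by HPLC-MS in SIM mode, with peak area normalised to an internal standard.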

[5] = Stability of the compound in culture medium assessed as parent compound remaining incubated for up to 8 hrs by HPLC-MS; type: physicochemical; settings: read-out: Stability
How it was run: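 Compound from a 50 mM DMSO stock was added to culture medium pre-warmed to 37°C and incubated at 37°C. Aliquots were quenched in cold acetonitrile, iced 10 min and centrifuged. Supernatants were analysed by HPLC-MS in SIM mode, with peak area normalised to an internal standard.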

[6] = biological target: T1, Lysophosphatidic acid receptor 1; experiment: Agonist activity at LPA1 receptor (unknown origin) stably expressed in rat RH7777 cells assessed as increase in intracellular calcium level by Fluo-4 NW dye based fluorescence assay; type: functional, cell-based
[7] = biological target: T1, Lysophosphatidic acid receptor 1; experiment: Binding affinity to LPA1 receptor (unknown origin) by cell-based backscattering interferometry
[8] = biological target: Lysophosphatidic acid receptor 1 (Rattus norvegicus) (UniProt P61794); experiment: Agonist activity at LPA1 receptors in Wistar rat DRG neurons assessed as increase in calcium influx at 10 uM measured after 10 secs in presence of capsaicin by Fluo-4 NW dye based inverted microscopic method; type: functional
How it was run: (§1)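 DRG neurons from 3–5-day-old Wistar rats were collagenase-digested and cultured 48 h with NGF. Cells loaded with 5 μM Fluo-4AM and 0.02% pluronic in HEPES-buffered HBSS pH 7.4 for 1 h at 37°C, then perfused at rt. Compound given at 10 μM final (from 10 mM DMSO stock) as 10 s pulses. Capsaicin and 40 mM KCl (10 s, viability) also applied. Signal is peak minus baseline fluorescence; a response is >20% over baseline.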

[9] = biological target: Lysophosphatidic acid receptor 1 (Rattus norvegicus) (UniProt P61794); experiment: Induction of LPA1 receptor desensitization in Wistar rat DRG neurons assessed as reduction in calcium influx at 10 uM treated twice after 10 secs in presence of capsaicin by Fluo-4 NW dye based inverted microscopic method; type: functional; how it was run: as §1
[10] = biological target: Lysophosphatidic acid receptor 1 (Rattus norvegicus) (UniProt P61794); experiment: Agonist activity at LPA1 receptors in Wistar rat DRG neurons assessed as increase in neuronal activity at 10 uM incubated for 15 secs in presence of capsaicin by Microelectrode Array
How it was run: (§2)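 Neonatal Wistar rat DRG neurons, cultured 48 h on poly-L-lysine/laminin-coated 60-electrode MEA chips. Compound perfused at 10 μM final for 15 s at 2 mL/min. Extracellular activity recorded at 25 kHz; output is mean spike frequency.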

[11] = biological target: Lysophosphatidic acid receptor 1 (Rattus norvegicus) (UniProt P61794); experiment: Induction of LPA1 receptor desensitization in Wistar rat DRG neurons assessed as reduction in neuronal activity at 10 uM treated for 15 secs twice with 4 mins interval in presence of capsaicin by microelectrode Array; how it was run: as §2
[12] = biological target: Lysophosphatidic acid receptor 1 (Rattus norvegicus) (UniProt P61794); experiment: Agonist activity at LPA1 receptors in Wistar rat DRG neurons assessed as increase in neuronal activity at 10 uM incubated for 15 secs in presence of capsazepine by Microelectrode Array; how it was run: as §2
[13] = biological target: Lysophosphatidic acid receptor 1 (Rattus norvegicus) (UniProt P61794); experiment: Induction of LPA1 receptor desensitization in Wistar rat DRG neurons assessed as reduction in neuronal activity at 10 uM treated for 15 secs twice with 4 mins interval in presence of capsazepine by microelectrode Array; how it was run: as §2

Chain of Lysophosphatidic acid receptor 1 (Rattus norvegicus) (P61794 whole entry, the tested form may be a part): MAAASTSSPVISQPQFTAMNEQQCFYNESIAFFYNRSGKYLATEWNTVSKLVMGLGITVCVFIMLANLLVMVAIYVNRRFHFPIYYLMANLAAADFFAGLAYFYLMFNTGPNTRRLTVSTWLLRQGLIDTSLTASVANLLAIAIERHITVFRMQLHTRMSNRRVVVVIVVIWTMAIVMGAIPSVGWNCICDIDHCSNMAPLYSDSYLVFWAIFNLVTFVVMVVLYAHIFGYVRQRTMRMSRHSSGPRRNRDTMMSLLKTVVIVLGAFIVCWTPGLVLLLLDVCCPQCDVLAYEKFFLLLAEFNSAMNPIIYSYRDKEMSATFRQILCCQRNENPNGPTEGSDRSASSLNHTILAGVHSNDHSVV
T1 sequence (Q92633 whole entry): as the sequence (P61794 whole entry, the tested form may be a part) above, with A4I, S8I, Q22P, Y40H, V61I, D193E, H194N, V269I, N331S, N335T counted along it

Row | SMILES | Activity [1] | also measured
1 | O=C(CCCCCCc1ccccc1)OC[C@@H](O)COP(=O)(O)O | inactive | 
2 | CO[C@H](COC(=O)CCCCCCCCCc1ccccc1)CC(F)(C(=O)O)C(=O)O | inactive | 
3 | CCCCCCCC/C=C\CCCCCCCC(=O)OCCCC(C(=O)O)C(=O)O | inactive | 
4 | CCCCCC/C=C\CCCCCCCC(=O)OC[C@@H]1C[C@@](F)(C(=O)O)C(=O)O1 | inactive | 
5 | CCCCCCCC/C=C\CCCCCCCC(=O)OC[C@@H](O)COCC(=O)O | inactive | 
6 | CCCCCCCC/C=C\CCCCCCCC(=O)OC[C@@H](O)COc1ccc(B(O)O)cc1 | inactive | 
7 | COc1cc(CNC(=O)CCCC/C=C/C(C)C)ccc1O |  | Activity [2]: Active
8 | CCCCCCCC/C=C\CCCCCCCC(=O)OC[C@@H]1CC(C(=O)O)C(=O)O1 (stereo partly drawn) | inactive | 
9 | O=C(CCCCCCCCCCCCCCc1ccccc1)OC[C@@H](O)COP(=O)(O)O | inactive | 
10 | O=C(CCCCCCCCCc1ccccc1)OC[C@@H]1CC(F)(C(=O)O)C(=O)O1 (stereo partly drawn) | inactive | 
11 | CC1CCC2(C)c3[nH]c4ccccc4c3CCN2C1 (stereo not drawn) |  | EC50 [3]: 3.6 µM
12 | O=C(CCCCCCCCCc1ccccc1)O[C@H](CBr)COP(=O)(O)O |  | remaining at 8 h [4]: > 85%; remaining at 8 h [5]: > 85%
13 | CCCCCCCC/C=C\CCCCCCCC(=O)OCCCC(F)(C(=O)O)C(=O)O | inactive | 
14 | CCCCCCCC/C=C\CCCCCCCC(=O)O[C@H](CBr)COP(=O)(O)O |  | EC50 [6]: 3.2 µM
15 | CCCCCCCC/C=C\CCCCCCCC(=O)OC[C@@H](O)COP(=O)(O)O [LYSOPHOSPHATIDIC ACID] |  | EC50 [6]: 0.83 µM; Kd [7]: 0.0056 µM; Activity [8]: Active; Activity [9]: Active; Activity [10]: Active; Activity [11]: Active; Activity [12]: Active; Activity [13]: Active
16 | CCCCCC/C=C\CCCCCCCC(=O)OC[C@@H]1C[C@](F)(C(=O)O)C(=O)O1 | inactive | 
17 | O=C(CCCCCCCc1ccccc1)OC[C@@H](O)COP(=O)(O)O | inactive | 
18 | CCCCCCCCCC/C=C\CCCCCCCC(=O)OC[C@@H](O)COP(=O)(O)O | inactive | 
19 | CCCCCC/C=C\CCCCCCCC(=O)O[C@H](CBr)COP(=O)(O)O | inactive | 
20 | O=C(CCCCCCCCc1ccccc1)O[C@H](CBr)COP(=O)(O)O | inactive | 
21 | CCCCCCCC/C=C\CCCCCCCC(=O)OC[C@@H](O)Cc1nnn[nH]1 | inactive | 
22 | O=C(CCCCCCCCCCc1ccccc1)O[C@H](CBr)COP(=O)(O)O | inactive | 
23 | O=C(CCCCCCc1ccc(-c2ccccc2)cc1)OC[C@@H](O)COP(=O)(O)O | inactive | 
24 | O=C(CCCCCCCCCCCCc1ccc(-c2ccccc2)cc1)OC[C@@H](O)COP(=O)(O)O |  | EC50 [6]: 19 µM
25 | CCCCCCCC/C=C\CCCCCCCC(=O)NC[C@H](CC(F)(C(=O)O)C(=O)O)OC | inactive | 
